Source: PubChem BioAssay (several laboratories)
Most compounds without a hit are left out; they make up all but 3.2% or so of the library.
Pemphigus Ab inh: inhibitors of pemphigus antibody binding to human desmoglein-3; AID 588358; P32926; binding (percent of control), % at 10 µM; 0.48% of 310,000 active; DSG3-coupled beads, scFv-anti-DSG3-GFP binding, flow cytometry; hits give low values;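 active = binding more than 3 SD below its plate's average and above zero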;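 also: hits lower antibody fragment binding to DSG3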
Apaf-1 inh: inhibitors of human Apaf-1 apoptosome; AID 489030; inhibition, % at 20 µM; reconstituted apoptosome caspase-3 activity, DEVD-Rh110 fluorescence; O14727; 0.71% of 330,000 active; active = inhibition of at least 40% at 20 µM;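 also: plate controls were DMSO wells for no effect and DEVD-CHO caspase inhibitor wells for full effect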
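System – cell-free apoptosome with Apaf-1, procaspase-3 and caspase-9 · Buffer or medium – pH 7.5 Hepes buffer with CHAPS, BSA, DTT · Also added – cytochrome c with DEVD-Rh110 · Times – 30 min compound preincubation, 50 min activation, room temperature · Technique – Rh110 fluorescence intensity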
MEKK3 PB1 HTS: raises or lowers MEK5 binding to the human MEKK3 PB1 domain. Q99759. bead-based flow cytometry, Alexa488-MEK5 binding to MEKK3; actives lie on both sides; 0 = blocked by unlabeled MEK5, 100 = vehicle. 1.4% of 290,000 active. AID 1529. binding response (% of control), % at 10 µM;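 active = binding response more than 3 SD above or below the average of its plate-row segment, actives on both sides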;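 also: Alexa488 bead fluorescence after subtracting the streptavidin-only scavenger bead signal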
Target sequence (Q99759 whole entry, looked up, the tested form may be a part): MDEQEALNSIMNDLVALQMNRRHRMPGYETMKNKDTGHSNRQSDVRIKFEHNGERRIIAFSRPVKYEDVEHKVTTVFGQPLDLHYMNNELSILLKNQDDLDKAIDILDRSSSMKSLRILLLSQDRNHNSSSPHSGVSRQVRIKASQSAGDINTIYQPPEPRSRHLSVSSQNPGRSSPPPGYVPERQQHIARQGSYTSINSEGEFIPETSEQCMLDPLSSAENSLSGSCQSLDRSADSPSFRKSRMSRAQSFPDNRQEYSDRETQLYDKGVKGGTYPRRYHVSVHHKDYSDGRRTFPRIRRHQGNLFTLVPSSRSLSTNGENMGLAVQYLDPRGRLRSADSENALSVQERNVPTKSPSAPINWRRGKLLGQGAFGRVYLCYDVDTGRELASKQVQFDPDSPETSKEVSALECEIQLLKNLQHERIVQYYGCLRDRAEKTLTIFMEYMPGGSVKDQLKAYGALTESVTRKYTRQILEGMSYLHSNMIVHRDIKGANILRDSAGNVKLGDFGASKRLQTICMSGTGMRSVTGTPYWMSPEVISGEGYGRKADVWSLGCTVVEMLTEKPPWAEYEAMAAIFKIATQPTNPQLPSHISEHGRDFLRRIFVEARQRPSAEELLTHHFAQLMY
MEKK2wt PB1 HTS: raises or lowers MEK5 binding to wildtype human MEKK2 PB1 domain; bead flow cytometry, Alexa488-MEK5 binding to MEKK2 WT; actives lie on both sides; AID 1531; 1.1% of 290,000 active; binding response (% of control), % at 10 µM; Q9Y2U5; in the data active = binding response below about 67% or above about 130%
MEKK2mut PB1 HTS: signal of MEK5 binding to mutant human MEKK2 PB1 domain; bead flow cytometry, Alexa488-MEK5 binding to MEKK2 mutant; percent response, % at 10 µM; 0.35% of 290,000 active; in the data active = percent response above about 24%, passing the limit was not always enough
UBC13 inh: inhibitors of human UBC13 polyubiquitin chain formation; 0.47% of 330,000 active; inhibition, % at 20 µM; P61088; TR-FRET; in the data active = inhibition above about 45%, passing the limit was not always enough
Apaf-1 inh conf: confirmation of Apaf-1 inhibitors; shares compounds with Apaf-1 inh; reconstituted apoptosome, caspase-3 DEVD-Rh110 fluorescence; inhibition, % at 20 µM; 25% of 1,800 active;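 active = mean inhibition of at least 40% at 20 µM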;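 also: plate controls were DMSO wells for no effect and DEVD-CHO caspase inhibitor control wells for full effect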
Rh110 quench: interferes with Rh110 fluorescence, flagging false Apaf-1 inhibitors. shares compounds with Apaf-1 inh. Rh110 fluorescence interference, quenched caspase reaction. activation (fluorescence interference), % at 20 µM. 1,800 tested, under 10 active. AID 504615;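 active = signal rise of 40% or more at 20 µM, treated as a fluorescence artifact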
Apaf1 inh interf: shows fluorescence interference in the Apaf-1 inhibitor assay format; shares compounds with Apaf-1 inh; fluorescence interference counterscreen, Apaf-1 assay format; IC50, µM; 460 tested, under 10 active; AID 588538; call rule not given here
* marks the source's active call; other numbers are inactive results; u = inconclusive; x = no result given.

SMILES	Pemphigus Ab inh	Apaf-1 inh	MEKK3 PB1 HTS	MEKK2wt PB1 HTS	MEKK2mut PB1 HTS	UBC13 inh	Apaf-1 inh conf	Rh110 quench	others
COc1ccc(NC(=O)c2c[nH]n3c(=O)cc(C4CCN(C(=O)OC(C)(C)C)CC4)nc23)cc1Cl	96	42*	97	82	-18	-51	31	8
COc1cccc(Cn2c(=S)[nH]c3ccc(N4CCOCC4)cc3c2=O)c1	104	10	103	94	0	34	x	x
c1cc2c3c(cccc3c1)NC1(CCCCCC1)N2	x	49*	87	86	-7	-28	57*	-4	Apaf1 inh interf=>100
COc1ccc(CN(C)C(=O)c2ccc(OCC(=O)Nc3cccc(C(F)(F)F)c3)c(OC)c2)c(OC)c1	116	45*	x	x	x	16	35	-1
CN(C)CCCNc1cc(O)c2ncccc2c1	106	77*	x	x	x	u	55*	3	Apaf1 inh interf=>100
c1cc2cn[nH]c2cc1NC1CCCCCC1	105	53*	106	109	4	-12	68*	7	Apaf1 inh interf=>100
CCN1/C(=C/C=C/c2sc3ccccc3[n+]2CC)Sc2ccccc21	-10*	90*	x	x	x	2	51*	16	Apaf1 inh interf=>100
COc1cccc(-c2nc(NCc3ccccc3)c3ccccc3n2)c1O	98	15	103	99	0	-5	x	x
C=C(C)COC(=O)C1CC2OC2CC1C(=O)OCC(=C)C (stereo unspecified)	89	x	x	x	x	x	x	x
COc1ccc(CC(=O)N(C)CC(=O)Nc2c(C)cccc2C)cc1S(=O)(=O)N1CCOCC1	x	60*	x	x	x	40	39	5
O=C(NCc1ccccc1)c1ccc2nccnc2c1	96	-3	109	108	5	-2	x	x
COC1=C(Nc2ccc(C)cc2)C(=O)c2ccccc2C1=O	95	61*	91	91	-3	-135	11	0
O=S(=O)(Nc1ccc(N2CCOCC2)cc1)c1cccs1	70	-6	92	95	0	5	x	x
CC(C)C(NC(=O)c1ccccc1)C(=O)OCC(=O)N1CCN(c2ccccc2)CC1 (stereo unspecified)	103	30	x	x	x	6	x	x
O=C(OC1C2C=CC1C1C(=O)NC21)c1ccccc1 (stereo unspecified)	106	x	x	x	x	x	x	x
CCC(CO)Oc1cc(NCc2cccc(C(F)(F)F)c2)c2ncn(C(C)C)c2c1 (stereo unspecified)	110	41*	x	x	x	-1	18	14
Cc1[nH]n(-c2ccccc2)c(=O)c1C(C[N+](=O)[O-])c1ccc(F)cc1 (stereo unspecified)	105	94*	96	97	-2	-20	22	9
Cc1cccc(NC(=S)N(C)C)c1C	98	-26	85	87	-21	-1	x	x
COCc1cc(CNC(=O)C2CCC(=O)N(Cc3cccc(OC)c3)C2)[nH]n1 (stereo unspecified)	101	6	101	97	-3	-2	x	x
CCN(CC(=O)Nc1c(F)cccc1F)C(=O)Cc1ccsc1	95	52*	x	x	x	33	42*	9	Apaf1 inh interf=>100
CCN(CC(=O)Nc1c(F)cccc1F)C(=O)CNC(=O)c1ccc2ccccc2c1	93	-1	x	x	x	8	x	x
O=C(Cc1cc(=O)[nH][nH]1)N/N=C/c1cccc2ccccc12	109	54*	101	89	-7	-11	13	-1
O=C(CCc1ccccc1)NNc1cc(N2CCCCC2)nc(N2CCCCC2)n1	198	60*	99	97	-5	-20	44*	4	Apaf1 inh interf=>100
CC(C)NC(=O)N(C)C[C@H]1Oc2cc(C#Cc3ccc(F)cc3)ccc2S(=O)(=O)N([C@H](C)CO)C[C@H]1C	104	x	x	x	x	x	x	x
O=C(O)COCC(=O)NCc1nc(-c2ccc(C(F)(F)F)cc2)no1	101	-8	97	98	-24	0	x	x
SMILES	Pemphigus Ab inh	Apaf-1 inh	MEKK3 PB1 HTS	MEKK2wt PB1 HTS	MEKK2mut PB1 HTS	UBC13 inh	Apaf-1 inh conf	Rh110 quench	others
COc1ccc(C(=O)c2c(C(F)(F)F)oc3c2C(=O)c2ccccc2C3=O)cc1	97	79*	102	100	4	-46	84*	14	Apaf1 inh interf=>100
COCCNC(=O)c1c(N)n(CCCn2ccnc2)c2nc3ccccc3nc12	x	94*	90	89	-6	-14	27	11
Cc1ccc(C(=O)OCc2nc3ccsc3c(=O)[nH]2)o1	98	7	x	x	x	-3	x	x
COc1ccc(/C=N/Nc2cc(N(C)C)nc(N(C)C)n2)cc1	132	97*	98	108	-1	-16	95*	4	Apaf1 inh interf=>100
CC(C)C[C@H](NC(=O)OC(C)(C)C)C(=O)N[C@@H](CO)[C@H](O)[C@@H]1C[C@@H]1C(=O)N(C)C	97	9	99	111	3	6	x	x
N#CC1=C(N)Oc2n[nH]c(-c3cccs3)c2C1c1ccsc1 (stereo unspecified)	101	83*	108	103	4	-47	26	9
CC(=O)Nc1ccc(S(=O)(=O)NC2=C(N3CCN(C)CC3)C(=O)c3ccccc3C2=O)cc1	128	60*	103	107	2	-122	46*	7	Apaf1 inh interf=>100
CCOc1ccc(S(=O)(=O)N2CCC(C(=O)NCc3ccncc3)CC2)cc1C	100	7	97	94	-7	-4	x	x
COc1ccc(CCNC(=O)C(=O)NCC2CCCN2S(=O)(=O)c2ccc(OC)cc2)cc1 (stereo unspecified)	95	61*	x	x	x	-2	12	11
O=[N+]([O-])c1ccc(O)c(C=Nc2cccc3ncccc23)c1	99	91*	98	97	-5	-61	16	1
COc1ccc(-c2[nH]c(-c3ccccc3)nc2SCC(=O)Nc2nccs2)cc1	105	-6	77	78	13	3	x	x
CCOC(=O)CSc1nc2ccccc2c(=O)n1C	107	5	100	102	7	5	x	x
CCN1CCN(S(=O)(=O)c2c(C)[nH]c(C)c2C(=O)N2CCCCC2)CC1	x	0	101	98	4	2	x	x
COc1ccc(CN2C(=O)c3cccnc3C2=O)cc1S(=O)(=O)NC(C)C	95	-6	98	101	1	6	x	x
C=CCOc1ccccc1CNCCc1ccc(S(N)(=O)=O)cc1	104	5	88	109	-55	-1	x	x
O=C(NCCc1csc(-c2ccc(Cl)cc2)n1)c1ccco1	x	11	98	97	-2	-2	x	x
